TAAR1 ag = human TAAR1 agonists, primary screen, Fluo-8 calcium fluorescence, CHO RD-HGA16 cells; vehicle wells 0%, saturating PEA agonist 100%; activation, % at 3 µM; 360,000 tested, 0.99% active; AID 624467, 2012;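 active = activation above the mean activation of all test compounds in the run plus 3 SD, cut at about 38% in these data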
Target sequence (Q96RJ0 whole entry, looked up): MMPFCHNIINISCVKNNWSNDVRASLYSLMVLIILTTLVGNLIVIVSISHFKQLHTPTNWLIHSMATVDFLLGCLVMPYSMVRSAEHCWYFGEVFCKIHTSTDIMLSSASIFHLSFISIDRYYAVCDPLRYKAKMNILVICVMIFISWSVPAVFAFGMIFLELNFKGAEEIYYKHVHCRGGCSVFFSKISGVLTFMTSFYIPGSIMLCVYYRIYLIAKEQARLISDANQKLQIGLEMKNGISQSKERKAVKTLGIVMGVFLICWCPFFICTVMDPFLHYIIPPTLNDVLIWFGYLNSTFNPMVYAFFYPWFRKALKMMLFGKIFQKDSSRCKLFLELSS
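Test system: RD-HGA16 (CHO) cells co-expressing Gα16 and hTAAR1 | Doses: Single dose, 3 µM | Schedule: 17-24 h seeding, 75 min 37 °C dye, 30 min RT | Evaluation: % activation from peak over basal fluorescence ratio, DMSO-to-PEA scaled | Technique: Kinetic Fluo-8 calcium fluorescence | Benchmarks: Low control DMSO, high control PEA (EC100)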
TAAR1 antagonist = human TAAR1 antagonists, primary screen, Fluo-8 calcium fluorescence, CHO RD-HGA16 cells; Trace amine-associated receptor 1 (Homo sapiens), Q96RJ0; antagonist; 360,000 tested, 1.5% active; inhibition, % at 3 µM;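 active = inhibition above a per-plate cutoff, the mean inhibition of test compounds on that plate plus 3 SD, cut at about 49% in these data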;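 note: 0% = DMSO plus EC80 beta-PEA response and 100% = DMSO alone without agonist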
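Material: RD-HGA16 CHO cells with stable hTAAR1 and Gα16; Dosing: single nominal final test compound concentration of 3 µM; Schedule: seeding 17-24 h prior, 75-min 37 °C, 30-min RT dye loading; Detection: kinetic Fluo-8 calcium fluorescence measurement; Measure: % inhibition from peak post-agonist over basal fluorescence ratio; Benchmarks: vehicle and agonist controls.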
GPR7 antag = GPR7 receptor antagonists, primary screen, cell-based, fluorescence, single concentration | GPR7-expressing cells, fluorescence antagonist assay | inhibition, % at 4.4 µM | 290,000 tested, 1.1% active | AID 1861, 2009; in the data active = inhibition above about 16%, passing the limit was not always enough;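 note: cells stimulated with the agonist NPW; 0% = agonist with vehicle and 100% = vehicle without agonist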
OX1R antag-1 = antagonists of human orexin 1 receptor (OX1R). Orexin/Hypocretin receptor type 1 (Homo sapiens), O43613. OX1R-expressing cells, FRET antagonist read-out. inhibition, % at 6.6 µM. 330,000 tested, 1.8% active. AID 485270, 2010; in the data active = inhibition mostly above about 38%, no sharp cut-off; inactive = mostly below about 40%;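 note: 0% = agonist challenge alone and 100% = reference antagonist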
CHO parental Ca = ATP-evoked calcium signal inhibitors, parental CHO, primary screen, counter-screen for OX1R antagonist project, cell-based, fluorescence, Fluo-8 calcium dye | inhibition, % at 5.6 µM | parental CHO-K1, ATP-induced calcium, Fluo-8 fluorescence | 330,000 tested, 0.63% active;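 active = inhibition above that plate's mean sample inhibition plus 3 SD, cut at about 26% in these data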;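 note: 0% = ATP-challenged DMSO wells and 100% = DMSO wells without ATP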
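test system = CHO parental line | reagent = ATP stimulus | measured by = intracellular calcium via Fluo-8 no-wash fluorescent dye | control set = ATP and no-ATP DMSO wells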
OX1R antag-2 = OX1R (HCRTR1) antagonists, primary screen, fluorescence, CHO/OX1R cells, Fluo-8 calcium, orexin A. Fluo-8 calcium fluorescence. inhibition, % at 5 µM. 330,000 tested, 0.43% active. AID 434989, 2010;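 active = inhibition above its plate's threshold, mean inhibition of all tested compounds on the plate plus 3 SD, cut at about 37% in these data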;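 note: 0% = orexin A challenge wells and 100% = SB-334867-A antagonist wells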
TAAR1 ag conf = human TAAR1 agonists, retest of hits, confirmation, Fluo-8 calcium fluorescence, CHO RD-HGA16 cells. shares compounds with TAAR1 ag. scaled: DMSO 0%, maximal phenethylamine 100%. activation, % at 3 µM. 2,400 tested, 82% active;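 active = activation above a cutoff set at the run's mean compound activation plus 3 SD, cut at about 39% in these data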
Ga16 ag counter = nonselective calcium mobilization agonists, CHO-Ga16 cells, counter-screen for hTAAR1 agonist project, cell-based, fluorescence, CHO-Ga16 parental line | shares compounds with TAAR1 ag | Fluo-8 calcium fluorescence; normalized to maximal ATP response, DMSO zero | activation, % at 3 µM | 2,400 tested, 50% active | AID 651787, 2012;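 active = activation above the run cutoff, the mean activation over all tested wells plus 3 SD, cut at about 12% in these data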;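 note: 0% = DMSO wells and 100% = maximal ATP response on the peak over basal ratio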
TAAR1 desensitize = TAAR1 desensitization by agonist hits, confirmation, counter-screen for TAAR1 agonist project, cell-based, fluorescence, tachyphylaxis; AID 651951, 2012; shares compounds with TAAR1 ag; CHO RD-HGA16 hTAAR1, Fluo-8 calcium, beta-PEA response inhibition; 2,400 tested, 46% active; inhibition, % at 3 µM;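 active = inhibition above the run cutoff, the mean inhibition of all test compounds plus 3 SD, cut at about 49% in these data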;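 note: beta-PEA stimulus applied at its EC80; loss of beta-PEA calcium signal after compound pretreatment read as receptor desensitization; 0% = DMSO with beta-PEA at EC80 and 100% = DMSO alone without agonist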
Ga16 antag count = inhibition of ATP-evoked calcium response in CHO-Ga16 cells, counter-screen for TAAR1 agonist project, cell-based, fluorescence | inhibition, % at 3 µM | shares compounds with TAAR1 ag | 2,400 tested, 39% active | CHO-Ga16 ATP-induced calcium, Fluo-8 fluorescence | AID 651952, 2012;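 active = inhibition above the plate's mean compound inhibition plus 3 SD, computed per plate, cut at about 22% in these data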;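 note: 0% = EC80 ATP with DMSO and 100% = DMSO wells without ATP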
Numbers without * were called inactive; / = no result shown. Rows were chosen to be rich in hits. Some 4.6% of all compounds tested hit in one or more screens of this group.

SMILES	TAAR1 ag	TAAR1 antagonist	GPR7 antag	OX1R antag-1	CHO parental Ca	OX1R antag-2	TAAR1 ag conf	Ga16 ag counter	TAAR1 desensitize	Ga16 antag count
COc1ccc2[nH]c(=O)c(CN(CCc3ccccc3)Cc3nnnn3CC3CCCO3)cc2c1 (centres undefined)	84*	72*	-15	33	-25	-18	88*	8	81*	25*
O=C(NCCc1ccccc1)c1ccc2c(c1)OCCCO2	46*	-1	-4	35	2	-12	60*	0	11	2
CCOC1=C2CN(S(=O)(=O)c3ccc(C)cc3)C(c3ccccc3)CC2N(S(=O)(=O)c2ccc(C)cc2)C(c2ccc(Br)cc2)C1 (centres undefined)	2	-20	/	/	/	/	/	/	/	/
Cc1cc(=O)[nH]c(Nc2cccc(F)c2)n1	51*	10	-7	8	24	5	81*	2	41	5
COC(=O)c1ccc(CNC(=O)COC(=O)c2cc(Cl)ccc2O)cc1	62*	70*	/	1	-25	-13	21	5	19	17
CCC1CCc2sc(C(=O)NC3CCN(Cc4ccccc4)CC3)cc2C1 (centres undefined)	17	-8	/	9	-12	-4	/	/	/	/
Oc1c(Br)cc(Br)c2cccnc12	-2	13	/	/	/	/	/	/	/	/
Cc1cc(C)cc(-n2c(C)cc(/C=N/NC(=O)CSc3ncccn3)c2C)c1	45*	27	-4	4	-18	-10	50*	32*	55*	33*
CC(=O)Nc1ccc(NC(=O)c2nc(S(=O)(=O)Cc3ccccc3)ncc2Cl)cc1	1	4	3	23	14	15	/	/	/	/
Cc1cccc(NC(=O)CSc2nsc(SCC(=O)Nc3cccc(C)c3)c2C#N)c1	0	13	0	13	-8	-11	/	/	/	/
CCCSc1ccc2nc(-c3ccccc3)cn2c1	-1	-2	-13	10	-17	-24	/	/	/	/
COc1ccc(-c2c(C(=O)c3ccc(Br)cc3)[nH]c(N)c2C(=O)NCCc2c[nH]c3ccccc23)cc1OC	10	44	/	/	/	/	/	/	/	/
CSc1nc(-c2ccc(Cl)cc2)nn1S(=O)(=O)c1ccccc1	/	/	-4	10	-8	-8	/	11	/	-4
Cc1ccccc1CCNC(=O)Cn1nc(C)c2c(C)n(-c3ccccc3)nc2c1=O	50*	-20	-7	9	-30	-15	53*	6	4	4

Screening data deposited in PubChem by The Scripps Research Institute Molecular Screening Center.
